Reference: ChEMBL document CHEMBL1909601, “Synthesis and structure-activity relationship studies of dihydronaphthyridinediones as a novel structural class of potent and selective PDE7 inhibitors” (Bioorg Med Chem Lett, 2011)

Tests used:
[1] = biological target: High affinity 3',5'-cyclic-AMP phosphodiesterase 7A (Homo sapiens, UniProt Q13946); assay: Inhibition of human recombinant PDE7A1 expressed in baculovirus infected insect Sf21 cells after 30 mins by scintillation proximity assay
In short: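 Full-length human recombinant PDE7A1 produced in baculovirus-infected Sf21 cells. SPA read-out with [3H]-cAMP at 20 nM in 80 mM Tris/10 mM MgSO4, pH 7.4. Reaction run 30 min at 37 °C before bead addition and scintillation counting. Background measured without enzyme. IC50 derived.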

[2] = biological target: 3',5'-cyclic-AMP phosphodiesterase 4A (Homo sapiens, UniProt P27815); assay: Inhibition of human recombinant PDE4A4 expressed in baculovirus infected insect Sf21 cells after 30 mins by scintillation proximity assay
3',5'-cyclic-AMP phosphodiesterase 4A, sequence (P27815 whole entry): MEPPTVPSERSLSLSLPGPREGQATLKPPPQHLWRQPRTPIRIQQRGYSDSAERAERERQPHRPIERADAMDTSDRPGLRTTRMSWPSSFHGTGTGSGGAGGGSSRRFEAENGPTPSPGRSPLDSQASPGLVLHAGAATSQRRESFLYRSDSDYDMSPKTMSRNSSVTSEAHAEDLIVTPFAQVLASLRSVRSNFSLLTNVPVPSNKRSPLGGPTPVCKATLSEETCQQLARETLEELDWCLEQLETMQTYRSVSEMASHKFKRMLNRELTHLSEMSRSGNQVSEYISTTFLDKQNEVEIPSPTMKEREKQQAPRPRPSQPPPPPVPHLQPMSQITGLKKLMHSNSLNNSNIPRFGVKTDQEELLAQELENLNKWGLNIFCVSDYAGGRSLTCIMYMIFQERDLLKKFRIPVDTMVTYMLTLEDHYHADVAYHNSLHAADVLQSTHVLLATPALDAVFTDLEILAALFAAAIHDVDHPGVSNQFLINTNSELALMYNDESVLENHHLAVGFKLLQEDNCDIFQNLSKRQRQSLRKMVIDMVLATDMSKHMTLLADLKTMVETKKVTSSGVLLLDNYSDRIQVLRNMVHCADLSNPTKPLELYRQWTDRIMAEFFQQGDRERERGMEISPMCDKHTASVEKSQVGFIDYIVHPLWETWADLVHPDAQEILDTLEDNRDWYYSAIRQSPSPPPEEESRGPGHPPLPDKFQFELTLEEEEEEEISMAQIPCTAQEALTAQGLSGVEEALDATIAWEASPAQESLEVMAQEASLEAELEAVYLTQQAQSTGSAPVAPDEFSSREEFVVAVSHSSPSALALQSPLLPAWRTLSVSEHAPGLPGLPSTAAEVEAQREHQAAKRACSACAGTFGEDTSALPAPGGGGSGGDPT
In short: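 Full-length human recombinant enzyme expressed in baculovirus-infected Sf21 cells. Scintillation proximity assay with 500 nM [3H]-cAMP substrate in 80 mM Tris/10 mM MgSO4, pH 7.4. Incubated 30 min at 37 °C, then SPA beads added and plates counted. Background taken in presence of 10 µM rolipram. IC50 reported.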

[3] = species on record: Homo sapiens; assay: Selectivity ratio of IC50 for human recombinant PDE4A4 to IC50 for human recombinant PDE7A1
In short: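 Ratio of IC50 values for the two enzymes. PDE4A4 run at 500 nM [3H]-cAMP with a 10 µM rolipram background; PDE7A1 run at 20 nM [3H]-cAMP with a no-enzyme background. Both used full-length human enzymes from Sf21 cells, 30 min at 37 °C, pH 7.4 Tris/MgSO4, SPA read-out.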

High affinity 3',5'-cyclic-AMP phosphodiesterase 7A, sequence (Q13946 whole entry): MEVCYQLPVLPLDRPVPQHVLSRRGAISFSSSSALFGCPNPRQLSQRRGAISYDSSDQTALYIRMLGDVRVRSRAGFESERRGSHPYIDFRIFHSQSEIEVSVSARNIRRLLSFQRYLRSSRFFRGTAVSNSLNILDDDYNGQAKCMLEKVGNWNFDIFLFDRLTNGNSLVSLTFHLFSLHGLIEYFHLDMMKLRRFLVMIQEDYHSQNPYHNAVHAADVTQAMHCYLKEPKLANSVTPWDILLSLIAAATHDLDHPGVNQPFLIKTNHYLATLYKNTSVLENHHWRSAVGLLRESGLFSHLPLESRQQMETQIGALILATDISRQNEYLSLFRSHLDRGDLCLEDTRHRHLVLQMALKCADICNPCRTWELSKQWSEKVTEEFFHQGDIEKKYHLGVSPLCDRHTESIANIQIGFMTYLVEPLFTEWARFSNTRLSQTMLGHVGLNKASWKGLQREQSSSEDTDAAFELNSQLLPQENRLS

Compound | IC50 [1] [nM] | IC50 [2] [nM] | Ratio IC50 [3]
O=C(Nc1ccc(N2CCOCC2)cc1)c1cn(Cc2ccccc2Cl)c2ccc(=O)[nH]c2c1=O | 767 | > 1000 | 
N#Cc1ccc(NC(=O)c2cn(Cc3c(F)cccc3F)c3ccc(=O)[nH]c3c2=O)cc1 | 96 | > 1000 | 
COc1cc(NC(=O)c2cn(Cc3c(F)cccc3F)c3ccc(=O)[nH]c3c2=O)cc(OC)c1OC | 18 | 516 | 
O=C(Nc1ccc(N2CCOCC2)cc1)c1cn(Cc2ccc(F)cc2)c2ccc(=O)[nH]c2c1=O | 2380 | > 5000 | 
CC(=O)Nc1ccc(NC(=O)c2cn(Cc3c(F)cccc3F)c3ccc(=O)[nH]c3c2=O)cc1 | 24 | 362 | 
COc1cc(NC(=O)c2cn(Cc3c(F)cccc3Cl)c3ccc(=O)[nH]c3c2=O)cc(OC)c1OC | 33 | > 1000 | 
O=C(Nc1ccc(N2CCOCC2)cc1)c1cn(Cc2ccccc2)c2ccc(=O)[nH]c2c1=O | 712 | > 1000 | 
COc1cc(NC(=O)c2cn(Cc3c(Cl)cccc3Cl)c3ccc(=O)[nH]c3c2=O)cc(OC)c1OC | 88 | 979 | 
O=C(O)c1ccc(NC(=O)c2cn(Cc3c(F)cccc3F)c3ccc(=O)[nH]c3c2=O)cc1 | 200 | 1520 | 
O=C(Nc1ccc(N2CCOCC2)cc1)c1cn(Cc2c(F)c(F)cc(F)c2F)c2ccc(=O)[nH]c2c1=O | 317 | 3560 | 
CNc1ccc(NC(=O)c2cn(Cc3c(F)cccc3F)c3ccc(=O)[nH]c3c2=O)cc1 | 82 | 994 | 
O=C(Nc1ccc(N2CCOCC2)cc1)c1cn(Cc2ccc(OC(F)(F)F)cc2)c2ccc(=O)[nH]c2c1=O | > 1000 | > 1000 | 
CS(=O)(=O)c1cccc(NC(=O)c2cn(Cc3c(F)cccc3Cl)c3ccc(=O)[nH]c3c2=O)c1 | 59 | 1420 | 24
CN(C)c1ccc(NC(=O)c2cn(Cc3c(F)cccc3Cl)c3ccc(=O)[nH]c3c2=O)cc1 | 39 | 402 | 6
CCN(CC)c1ccc(NC(=O)c2cn(Cc3c(F)cccc3F)c3ccc(=O)[nH]c3c2=O)cc1 | 46 | 442 | 
CS(=O)(=O)c1ccc(NC(=O)c2cn(Cc3c(F)cccc3Cl)c3ccc(=O)[nH]c3c2=O)cc1 | 12 | 73 | 6
COc1cc(NC(=O)c2cn(Cc3c(F)cccc3F)c3ccc(=O)[nH]c3c2=O)cc(OC)c1 | 212 | > 1000 | 
COc1ccc(NC(=O)c2cn(Cc3c(F)cccc3Cl)c3ccc(=O)[nH]c3c2=O)cc1Cl | 34 | > 1000 | 
COc1cc(NC(=O)c2cn(Cc3ccc(F)cc3)c3ccc(=O)[nH]c3c2=O)cc(OC)c1OC | 868 | > 1000 | 
O=C(Nc1ccc(O)cc1)c1cn(Cc2c(F)cccc2F)c2ccc(=O)[nH]c2c1=O | 105 | > 1000 | 
O=C(Nc1ccccc1)c1cn(Cc2c(F)cccc2F)c2ccc(=O)[nH]c2c1=O | 94 | 1330 | 

Compound | IC50 [1] [nM] | IC50 [2] [nM] | Ratio IC50 [3]
COc1cc(NC(=O)c2cn(Cc3ccc(F)cc3Cl)c3ccc(=O)[nH]c3c2=O)cc(OC)c1OC | 192 | > 1000 | 
CC(=O)c1ccc(NC(=O)c2cn(Cc3c(F)cccc3F)c3ccc(=O)[nH]c3c2=O)cc1 | 29 | > 1000 | 
O=C(Nc1ccc(N2CCOCC2)cc1)c1cn(Cc2c(F)cccc2F)c2ccc(=O)[nH]c2c1=O | 22 | 506 | 
N#Cc1cccc(NC(=O)c2cn(Cc3c(F)cccc3F)c3ccc(=O)[nH]c3c2=O)c1 | 1070 | > 1000 | 
O=C(Nc1ccc(S(=O)(=O)Nc2nccs2)cc1)c1cn(Cc2c(F)cccc2F)c2ccc(=O)[nH]c2c1=O | 25 | 481 | 
COc1ccc2c(n1)c(=O)c(C(=O)Nc1ccc(N3CCOCC3)cc1)cn2Cc1c(F)cccc1F | > 5000 | > 5000 | 
O=C(Nc1ccc(N2CCOCC2)cc1)c1cn(Cc2c(Cl)cccc2Cl)c2ccc(=O)[nH]c2c1=O | 165 | > 1000 | 
NC(=O)c1cccc(NC(=O)c2cn(Cc3c(F)cccc3Cl)c3ccc(=O)[nH]c3c2=O)c1 | 44 | 580 | 6
COc1cc(NC(=O)c2cn(Cc3ccccc3Br)c3ccc(=O)[nH]c3c2=O)cc(OC)c1OC | > 1000 | > 1000 | 
CNC(=O)c1ccc(NC(=O)c2cn(Cc3c(F)cccc3Cl)c3ccc(=O)[nH]c3c2=O)cc1 | 18 | 156 | 
O=C(Nc1ccc(C(F)(F)F)cc1)c1cn(Cc2c(F)cccc2F)c2ccc(=O)[nH]c2c1=O | 300 | > 1000 | 
CS(=O)(=O)c1ccc(NC(=O)c2cn(Cc3c(F)cccc3F)c3ccc(=O)[nH]c3c2=O)cc1 | 27 | > 1000 | 
CC(=O)c1ccc(NC(=O)c2cn(Cc3c(F)cccc3Cl)c3ccc(=O)[nH]c3c2=O)cc1 | 18 | 161 | 6
CC(=O)Nc1ccc(NC(=O)c2cn(Cc3c(F)cccc3Cl)c3ccc(=O)[nH]c3c2=O)cc1 | 17 | 362 | 6
O=C(Nc1ccc(N2CCCCC2)cc1)c1cn(Cc2c(F)cccc2F)c2ccc(=O)[nH]c2c1=O | 124 | > 1000 | 
CNC(=O)c1ccc(NC(=O)c2cn(Cc3c(F)cccc3F)c3ccc(=O)[nH]c3c2=O)cc1 | 29 | 560 | 
COc1ccc(NC(=O)c2cn(Cc3c(F)cccc3F)c3ccc(=O)[nH]c3c2=O)cc1 | 151 | > 1000 | 
COc1cc(NC(=O)c2cn(Cc3ccccc3F)c3ccc(=O)[nH]c3c2=O)cc(OC)c1OC | 206 | > 1000 | 
O=C(Nc1ccc(N2CCOCC2)cc1)c1cn(Cc2c(F)cccc2F)c2cccnc2c1=O | 823 | 379 | 
O=C(Nc1ccc(S(=O)(=O)Nc2nccs2)cc1)c1cn(Cc2c(F)cccc2Cl)c2ccc(=O)[nH]c2c1=O | 32 | 274 | 
O=C(NCc1ccncc1)c1ccc(NC(=O)c2cn(Cc3c(F)cccc3F)c3ccc(=O)[nH]c3c2=O)cc1 | 20 | 430 | 

Compound | IC50 [1] [nM] | IC50 [2] [nM] | Ratio IC50 [3]
O=C(Nc1ccc(N2CCOCC2)cc1)c1cn(Cc2ccc(F)cc2F)c2ccc(=O)[nH]c2c1=O | > 1000 | > 1000 | 
O=C(Nc1ccc(OC(F)F)cc1)c1cn(Cc2c(F)cccc2F)c2ccc(=O)[nH]c2c1=O | 71 | 568 | 
O=C(Nc1ccc(N2CCOCC2)cc1)c1cn(Cc2cc(F)cc(F)c2)c2ccc(=O)[nH]c2c1=O | > 1000 | > 1000 | 
NC(=O)c1ccc(NC(=O)c2cn(Cc3c(F)cccc3F)c3ccc(=O)[nH]c3c2=O)cc1 | 49 | 201 | 
O=C(Nc1ccc(F)cc1)c1cn(Cc2c(F)cccc2F)c2ccc(=O)[nH]c2c1=O | 179 | > 1000 | 
NS(=O)(=O)c1ccc(NC(=O)c2cn(Cc3c(F)cccc3F)c3ccc(=O)[nH]c3c2=O)cc1 | 34 | 458 | 
NS(=O)(=O)c1ccc(NC(=O)c2cn(Cc3c(F)cccc3Cl)c3ccc(=O)[nH]c3c2=O)cc1 | 20 | 385 | 19
Nc1ccc(NC(=O)c2cn(Cc3c(F)cccc3F)c3ccc(=O)[nH]c3c2=O)cc1 | 104 | 477 | 
O=C(Nc1ccc(N2CCOCC2)cc1)c1cn(Cc2ccccc2C(F)(F)F)c2ccc(=O)[nH]c2c1=O | > 1000 | > 1000 | 
CN(C)c1ccc(NC(=O)c2cn(Cc3c(F)cccc3F)c3ccc(=O)[nH]c3c2=O)cc1 | 66 | 471 | 
NC(=O)c1ccc(NC(=O)c2cn(Cc3c(F)cccc3Cl)c3ccc(=O)[nH]c3c2=O)cc1 | 10 | 90 | 6
O=C(Nc1ccc(OC(F)(F)F)cc1)c1cn(Cc2c(F)cccc2F)c2ccc(=O)[nH]c2c1=O | 90 | > 1000 | 
Cc1ccccc1Cn1cc(C(=O)Nc2ccc(N3CCOCC3)cc2)c(=O)c2[nH]c(=O)ccc21 | 266 | > 1000 | 
O=C(Nc1ccc(C(=O)N2CCOCC2)cc1)c1cn(Cc2c(F)cccc2F)c2ccc(=O)[nH]c2c1=O | 188 | 1060 | 
COc1cc(NC(=O)c2cn(Cc3ccccc3)c3ccc(=O)[nH]c3c2=O)cc(OC)c1OC | 686 | > 1000 | 
O=C(Nc1c(F)cccc1F)c1cn(Cc2c(F)cccc2F)c2ccc(=O)[nH]c2c1=O | > 1000 | 219 | 
CSc1ccc(NC(=O)c2cn(Cc3c(F)cccc3F)c3ccc(=O)[nH]c3c2=O)cc1 | 86 | > 1000 | 
COc1cc(NC(=O)c2cn(Cc3ccccc3Cl)c3ccc(=O)[nH]c3c2=O)cc(OC)c1OC | 178 | > 1000 | 
O=C(O)Cc1ccc(NC(=O)c2cn(Cc3c(F)cccc3F)c3ccc(=O)[nH]c3c2=O)cc1 | 176 | > 1000 | 
